In ChEMBL document CHEMBL3414437, “Synthesis of CDDO-amino acid-nitric oxide donor trihybrids as potential antitumor agents against both drug-sensitive and drug-resistant colon cancer” (J Med Chem, 2015):
Active and inactive are the calls of the source. The calls are words filed in the database; no cut-off is given here.

Legend:
[1] = tested on: Mus musculus; test: Toxicity in nude BALB/c mouse xenografted with FU-resistant human HCT8 cells assessed as abnormal size changes in liver at 59.4 umol/kg administered as via oral gavage daily for 21 days; assay type: organism-based, HCT-8; conditions: in vivo, 504 h
Summary of the method: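 Male BALB/c nude mice aged 6-8 weeks, implanted s.c. in the right flank with HCT-8/5-FU cells (2 × 10^6). Once tumors reached 180-200 mm3 (days 9-11), randomized to daily gavage for 21 days in cremophor-EL/DMSO/PBS (1:1:8), 0.2 mL. At the end, liver, kidney, lung and heart checked for size, colour and weight. n = 8 per group.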

[2] = tested on: HCT-8; test: Induction of nitric oxide release in human HCT8 cells at 150 uM incubated for 150 mins after 150 mins of pre-treatment with 0.75 uM to 192 uM pepT1 substrate Gly-Sar by Griess assay; assay type: functional, cell-based
Summary of the method: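 Cells pretreated with Gly-Sar (0.75–192 µM, nine levels) for 150 min, then given compound at 150 µM for 150 min. Intracellular nitrite in lysates measured with Griess reagent (10 min, 37 °C, 540 nm) against a sodium nitrite standard curve. Mean ± SD of three experiments.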

[3] = Toxicity in male ICR mouse assessed as mouse mortality at 2.38 x 10^3 umol/kg administered as single dose via oral gavage measured up to 14 days post treatment; assay type: organism-based; conditions: in vivo
Summary of the method: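 Female or male adult ICR mice, 10 per sex group, were randomised and given a single oral gavage dose of 2,000 mg/kg in cremophor-EL/DMSO/PBS (1:1:8). Total mortality was recorded over days 1–14, and body weight on days 0, 7 and 14 as mean ± SD.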

Compound	Activity [1]	Activity [2]	mortality at 336 h [3] [%]
COC(=O)[C@]12CCC(C)(C)C[C@H]1[C@H]1C(=O)C=C3[C@@]4(C)C=C(C#N)C(=O)C(C)(C)[C@@H]4CC[C@@]3(C)[C@]1(C)CC2 [BARDOXOLONE METHYL]	Non-toxic	–	–
CC1(C)CC[C@]2(C(=O)NCC(=O)OCC#CCOc3no[n+]([O-])c3S(=O)(=O)c3ccccc3)CC[C@]3(C)[C@H](C(=O)C=C4[C@@]5(C)C=C(C#N)C(=O)C(C)(C)[C@@H]5CC[C@]43C)[C@@H]2C1	–	inactive	0
